Experimental findings from the array DNA melting data of Ke et al. (doi:10.1101/2024.01.08.574731) are described below.

Data set [1] in a line: melting temperature; fluorescence melt of hairpins on a sequencing array, two-state fit, raised by 9.35 °C to match UV melts. The conditions noted are these: sodium 0.088 M. In short, it runs like this: (§1)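 Library hairpins on a sequenced MiSeq flow cell carried annealed Cy3 and quencher oligos, and their Cy3 fluorescence was imaged in 50 mM Na-HEPES pH 8.0 with 25 mM NaCl, in 2.5 °C steps up to 60 °C. Signals were normalised to Cy3 before quenching and to control constructs. Melting temperature and folding enthalpy were obtained from bootstrapped two-state fits, combined by inverse-variance weighting across four replicates, and the fitted temperatures were then raised by 9.35 °C to match UV melts.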

Data set [2] can be described thus: folding enthalpy; higher = less favourable; fluorescence melt of hairpins on a sequencing array, two-state fit. The conditions noted are these: sodium 0.088 M. In short, it runs like this: as §1

In the case of GATCTTGTCTAAGATC ((((((....)))))), the Tm in data set [1] turned out to be 48.4 °C. Moreover, in data set [2], the folding enthalpy was -170 kJ/mol.

Consider GATCTTGTGAAAGATC ((((((....)))))), for which the Tm in data set [1] is 51.2 °C. Moreover, in data set [2], the folding enthalpy is -156 kJ/mol.

GATCTTTAATAAGATC ((((((....)))))): in data set [1], the Tm turned out to be 40.9 °C. In addition, in data set [2], the folding enthalpy was -130 kJ/mol.

Take GATCTTTATAAAGATC ((((((....)))))): the Tm in data set [1] was found to be 45.5 °C. The folding enthalpy in data set [2] is -161 kJ/mol.

As for GATCTTTCACAAGATC ((((((....)))))), the Tm in data set [1] came to 43.1 °C. For the same sequence, in data set [2], the folding enthalpy is -128 kJ/mol.

Regarding GATCTTTCCCAAGATC ((((((....)))))), the Tm in data set [1] turned out to be 42.6 °C. For the same sequence, the folding enthalpy in data set [2] is -140 kJ/mol.

For GATCTTTCCGAAGATC ((((((....)))))), the Tm in data set [1] is 46.4 °C. Moreover, in data set [2], the folding enthalpy was -139 kJ/mol.

Consider GATCTTTCGTAAGATC ((((((....)))))), for which the Tm in data set [1] came out at 44.4 °C. For the same sequence, the folding enthalpy in data set [2] is -128 kJ/mol.

As for GATCTTTTGAAAGATC ((((((....)))))), in data set [1], the Tm worked out at 44.7 °C. The folding enthalpy in data set [2] is -118 kJ/mol.

Consider GATCTTTTGTAAGATC ((((((....)))))), for which the Tm in data set [1] worked out at 44.2 °C. Further, the folding enthalpy in data set [2] is -130 kJ/mol.

In the case of GATGACCGAAAGGTAATC (((.(((....))).))), the Tm in data set [1] was 47.1 °C. Besides, in data set [2], the folding enthalpy was -97.7 kJ/mol.

For GATGACCGAAAGGTATC (((.(((....)))))), in data set [1], the Tm is 34.7 °C. Further, the folding enthalpy in data set [2] is -69.2 kJ/mol.

In the case of GATGACCGAAAGGTGATC (((.(((....))).))), in data set [1], the Tm came out at 47.7 °C. Also, in data set [2], the folding enthalpy is -112 kJ/mol.

In the case of GATGACGAAAGTCACATC ((((((....)))..))), the Tm in data set [1] amounted to 29.2 °C. The folding enthalpy in data set [2] is -36.5 kJ/mol.

With GATGACGAAAGTCGAATC ((((((....)))..))), the Tm in data set [1] was 33 °C. Also, the folding enthalpy in data set [2] was -57.4 kJ/mol.

For GATGACGAAAGTCGATC ((((((....))).))), in data set [1], the Tm came to 45.2 °C. For the same sequence, the folding enthalpy in data set [2] was -78.5 kJ/mol.

With GATGACGAAAGTCGTATC ((((((....)))..))), the Tm in data set [1] came to 36 °C. Besides, in data set [2], the folding enthalpy was -50.8 kJ/mol.

Regarding GATGACGAAAGTCTCATC ((((((....)))..))), the Tm in data set [1] turned out to be 32.5 °C. Further, the folding enthalpy in data set [2] is -40.7 kJ/mol.

On to GATGACGAAAGTCTTATC ((((((....)))..))), for which the Tm in data set [1] came to 25.5 °C. Moreover, the folding enthalpy in data set [2] was -52 kJ/mol.

Take GATGACGGAAACGTCGTC ((.((((....)))).)): the Tm in data set [1] was 52.8 °C. For the same sequence, the folding enthalpy in data set [2] was -181 kJ/mol.

GATGAGAAATCATC (((((....))))): the Tm in data set [1] came out at 39.8 °C. Also, the folding enthalpy in data set [2] was -86.3 kJ/mol.

For the sequence GATGAGCGAAAGCTTATC (((.(((....))).))), in data set [1], the Tm was 49.1 °C. Besides, the folding enthalpy in data set [2] is -118 kJ/mol.

Consider GATGAGGGAAACCTCACC (.(((((....))))).), for which the Tm in data set [1] is 35.5 °C. Besides, the folding enthalpy in data set [2] is -65.7 kJ/mol.

As for GATGATGGAAACATCATC (((((((....))))))), in data set [1], the Tm stood at 58.1 °C. Also, in data set [2], the folding enthalpy was -188 kJ/mol.

In the case of GATGCACGAAAGTGATC (((.(((....)))))), the Tm in data set [1] is 36.6 °C. Moreover, the folding enthalpy in data set [2] is -56.9 kJ/mol.

Turning to GATGCAGAAATGCATC ((((((....)))))), in data set [1], the Tm worked out at 58.7 °C. Moreover, the folding enthalpy in data set [2] is -154 kJ/mol.

Consider GATGCAGCGAAAGCTATC (((..(((....)))))), for which, in data set [1], the Tm turned out to be 24.7 °C. Moreover, in data set [2], the folding enthalpy is -37.9 kJ/mol.

For GATGCAGGAAACTGCATC (((((((....))))))), in data set [1], the Tm came out at 64.7 °C. In data set [2], the folding enthalpy was -182 kJ/mol.

As to GATGCCGAAAGGCCTATC ((((((....)))..))), the Tm in data set [1] was 24 °C. Besides, the folding enthalpy in data set [2] was -27.9 kJ/mol.

For GATGCCGAAAGGCGGATC ((((((....)))..))), the Tm in data set [1] is 40.5 °C. Further, the folding enthalpy in data set [2] is -43.9 kJ/mol.

As for GATGCGCCGAAAGGCATC (((..(((....)))))), in data set [1], the Tm came out at 31.4 °C. For the same sequence, in data set [2], the folding enthalpy is -51.7 kJ/mol.

Consider GATGCGGGAAACCGCGTC ((.((((....)))).)), for which, in data set [1], the Tm came to 59.9 °C. The folding enthalpy in data set [2] is -80.2 kJ/mol.

For GATGCGGGAAACCGTGTC ((..(((....)))..)), the Tm in data set [1] turned out to be 43.7 °C. Moreover, the folding enthalpy in data set [2] was -110 kJ/mol.

On to GATGCGGGAAACTGCGTC ((.((.(....).)).)), for which the Tm in data set [1] amounted to 44.2 °C. Also, the folding enthalpy in data set [2] is -88.3 kJ/mol.

With GATGGAGGAAACCCCATC (((((.(....).))))), the Tm in data set [1] is 43 °C. The folding enthalpy in data set [2] was -132 kJ/mol.

As to GATGGCCGAAAGGCGATC (((.(((....))).))), in data set [1], the Tm was 52.8 °C. Also, in data set [2], the folding enthalpy was -100 kJ/mol.

For the sequence GATGGCGAAAGCCCGATC ((((((....)))..))), the Tm in data set [1] was 27.7 °C. Further, in data set [2], the folding enthalpy was -41.4 kJ/mol.

On to GATGGCGAAAGCCGATC ((((((....))).))), for which the Tm in data set [1] is 47.6 °C. The folding enthalpy in data set [2] was -64.3 kJ/mol.
